Screening data as filed in PubChem BioAssay.
The sample as a whole holds a higher share of hits than the screen did.
INS promoter act = TRM-6 insulin promoter activation; activation, % at 2 µM; AID 1296; 130,000 tested, 0.81% active; TRM-6 cells (human fetal islet line), insulin promoter eGFP reporter, imaging; plate-scaled: unstimulated 0, stimulated control 100;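 active = activation at 2 µM above a set limit, confirmed on inspection of the cell images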;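 note: share of cells whose green reporter signal exceeds an intensity cutoff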
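test system = TRM-6 insulin promoter–eGFP reporter cells | benchmarks = stimulated versus unstimulated wells as plate controls | read-out basis = percent cells above green-intensity threshold, converted to percent activation versus plate controls | detection = fixed-cell fluorescence microscopy, eGFP plus Hoechst | incubation = tamoxifen pre-incubation 15 h overnight, then compound exposure 48 h at 37 °C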
* marks the source's active call; other numbers are inactive results.

SMILES	INS promoter act
Cc1ccc(-c2nnc(SCc3ccc(C#N)cc3)n2Cc2ccco2)cc1	3
O=S(=O)(c1ccc(S(=O)(=O)N(Cc2ccccc2)Cc2ccco2)cc1)N1CCCC1	494*
CCOC(=O)COc1cc(=O)n(CC)c2ccccc12	-4
Cc1ccc(S(=O)(=O)N(C)c2ccc(C(=O)NCC3CCCO3)cc2)cc1 (stereo not given)	7
Nc1nc2nc(-c3ccc(OCc4ccccc4)cc3)cc(C(F)(F)F)n2n1	-3
C#CCN1C(=O)S/C(=C/C=C/c2ccc(N(C)C)cc2)C1=O	270*
O=C(CN1CCCCCCC1)Nc1ccc(Cl)cc1Cl	-8
COc1cc2c(N3CCOCC3)cc(O)c(CC(=O)Nc3ccccc3)c2cc1OC	-6
O=c1c2ccccc2c(C=NCCCN2CCOCC2)c(O)n1Cc1ccccc1	-3
Cc1ccc2c(c1)c(C)c(C)n2CC(O)CN1CCOCC1 (stereo not given)	533*
CCn1c(SCC(=O)N/N=C(\C)c2ccncc2)nnc1-c1ccccc1	0
CCOC(=O)CNC(=S)N(Cc1ccccc1)Cc1cccnc1	7
COC(=O)c1cc(C(=O)Nc2cc(C)ccn2)cc([N+](=O)[O-])c1	118
COc1ccc(CN2CCN(S(=O)(=O)c3ccc(F)cc3)CC2)c(OC)c1OC	3
COc1ccc(CCN(C)CCC(=O)Nc2ccc(C)cc2)cc1OC	0
Cc1ccc(-c2cc(-c3nnc(SCC(=O)NC(C)C(C)C)n3N)c3ccccc3n2)cc1 (stereo not given)	2
CCCC1=NN2C(=N)/C(=C\c3cc(C)n(-c4cc(C)cc(C)c4)c3C)C(=O)N=C2S1	-3
COc1ccc(NC(=O)c2sc3nc(Cc4ccccc4)cc(C(F)(F)F)c3c2N)cc1OC	5
CCC(Sc1ncccc1C(=O)O)C(=O)N1CCCC1 (stereo not given)	-9
CCn1nnnc1SCC(=O)NCc1ccco1	0
Cc1cccc(C)c1NC(=O)C1(NC(=O)C2CCCN2C(=O)OC(C)(C)C)CCCCC1 (stereo not given)	171*
CCS(=O)(=O)N1CCCC(C(=O)NCc2ccc3c(c2)OCO3)C1 (stereo not given)	8
Cc1ccccc1Oc1ncnc(N)c1[N+](=O)[O-]	8
Nc1nc(N2CCN(Cc3ccccc3)CC2)n[nH]1	-3
COC(=O)[C@@H]1CC[C@H](C)[C@@H](c2ccc(C)cc2)N1C(=O)c1ccc(/C=N/O[C@@H](C)CN2CCCCc3nc(C)c(C)cc32)cc1	0
SMILES	INS promoter act
CCCCCn1nc(C)c(/C=N\NC(=O)c2cc(C)oc2C)c1C	-85
COC(=O)C1CN(S(=O)(=O)c2ccccc2)CCN1S(=O)(=O)c1ccccc1 (stereo not given)	8
Clc1cccc(N2CCN(CCNc3nc4ccccc4n4cnnc34)CC2)c1	127
c1coc(Cn2c(SCc3nc4ccccc4[nH]3)nnc2-c2cccs2)c1	123*
CCCn1nnc(NC(=O)c2ccc(OCC)c(Cl)c2)n1	623*
O=C(CCC1COc2ccccc2O1)NCc1ccco1 (stereo not given)	177
COC(=O)c1coc(-c2ccc(OC)cc2)c1C(=O)OC	0
C/C(=N\NC(=O)c1cc(C(C)C)[nH]n1)c1ccco1	0
COc1ccc(-c2nnc(Sc3nc4ccccc4o3)c3ccccc23)cc1	-40
Cc1cc(C)cc(OCC(=O)NC2=NCCS2)c1	-8
CCC1=Nc2cc(C(=O)O)ccc2Sc2ccccc21	-2
COc1ccc(N2CCN(C(=O)Cc3ccc(-n4c(=O)[nH]c5ccccc5c4=O)cc3)CC2)cc1	-3
COc1ccc(OC)c(NC(=O)C2CCCN(S(=O)(=O)c3cccc4nsnc34)C2)c1 (stereo not given)	0
O=c1cc(NS(=O)(=O)c2ccccc2)nc(SCc2ccc(Cl)cc2)[nH]1	-8
CN(C)CCCN(C(=O)CCOc1ccccc1)c1nc2ccc(F)cc2s1	-6
COc1cc2cc(CN(Cc3cccs3)C(=S)Nc3cccc(C)c3)c(=O)[nH]c2cc1OC	354*
CCN(CC)S(=O)(=O)c1ccc(Cl)c(C(=O)OC)c1	3
CCc1ccc2[nH]c3nc(C)cc(C)c3c(=O)c2c1	-81
CCCSc1nc(O)c(C(c2ccc(OC)c(O)c2)c2c(O)nc(SCCC)n(C)c2=O)c(=O)n1C	10
Cc1ccccc1Nc1ncccc1C(=O)N1CCOCC1	0
CC(=O)c1ccc(NC(=O)N2CCN(c3cccc(Cl)c3)CC2)cc1	-10
CC1CN(CCOc2ccc([N+](=O)[O-])cc2)CC(C)O1 (stereo not given)	-5
COc1ccc(-c2nsc(SCC(=O)Nc3cc(C)on3)n2)cc1	2
C=C(C)COc1ccc2c3c(c(=O)oc2c1OCC(=C)C)CCC3	143*
Cc1cccc(-c2nnc(SCCOc3ccc4c(C)cc(=O)oc4c3)o2)c1	-4
SMILES	INS promoter act
CC(/C=C/c1ccccc1)=N\NC(=O)c1ccc(Br)cc1	389*
CCCN1C(=O)c2ccc(C(=O)Nc3nccs3)cc2C1=O	475*
Cc1nc2ccccc2c(=O)n1CC(=O)N1CCOCC1	-7
CCOc1cccc(C(=O)NC(=S)NCc2cccnc2)c1	-7
CCOC(=O)C(C)N1N=C(/C=C/c2ccc(C)cc2)CCC1=O (stereo not given)	7
Fc1cnc(N2CCN(c3ccccc3)CC2)nc1N1CCN(c2ccccc2)CC1	-7
CCOC(=O)c1sc2nc(C)c3c(c2c1N)CC(C)(C)OC3	-9
COc1cccc(NC(=O)C2C3C=CC4(O3)C2C(=O)N(C2CC2)C4C(=O)NC2CCCCC2C)c1 (stereo not given)	810*
